This note sets out measurements from ChEMBL document CHEMBL4513216, “Probing the Open Global Health Chemical Diversity Library for Multistage-Active Starting Points for Next-Generation Antimalarials” (ACS Infect Dis, 2020).

A short description of the data set: Toxicity liver stage against HepG2, at 10uM. The format is cell-based. Also on record: test concentration 10 uM, cell line HepG2-A16-CD81EGFP. The conditions noted are these: human, HepG2-A16-CD81EGFP cells; read-out: INHIBITION
In outline: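 Uninfected HepG2-A16-CD81EGFP cells, 3 × 10^3 per well, 1536-well, plated on prespotted compound at 10 μM final, parasite-free screening media added to match infected plates; puromycin 10 μM positive, DMSO 0.5% negative; run in parallel with 48 h PbLuc assay at 37 °C, 5% CO2; viability by CellTiter-Glo luminescence, normalized to controls.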
As for `CC(=O)N[C@H](C)c1c(-c2ccc(Cl)cc2)noc1C(=O)O`, the cytotoxicity at 10 µM was determined as 3.29%.

`NC(=O)CN1C(=O)CO[C@H]2CN(Cc3ccc(C(F)(F)F)cc3)C[C@H]21`: the cytotoxicity at 10 µM stood at 0.523%.

Turning to `O=C(Nc1ccccc1)[C@H]1CN2CCC1C[C@@H]2Cn1cc(CO)nn1` (some centres not stated), the cytotoxicity at 10 µM is -2.42%.

For `CC(=O)N1N=C(c2ccccc2)OC1C(=O)NCCOc1ccccc1` (configuration not stated), the cytotoxicity at 10 µM is -2.86%.

As for `CNC(=O)c1cc(-c2ccccc2OC)[nH]n1`, the cytotoxicity at 10 µM is -2.77%.

In the case of `COc1cccc(NC(=O)Cn2c(=O)nc(N)c3cc(C)sc32)c1`, the cytotoxicity at 10 µM was -8.72%.

In the case of `Cc1nsc(C(=O)NCCc2cccs2)n1`, the cytotoxicity at 10 µM is -2.67%.

With `CCN(C)C1COC2(CCN(C(=O)c3ccc4[nH]ccc4c3)CC2)C1` (configuration not stated), the cytotoxicity at 10 µM is -5.96%.

For the molecule `CCN1C(=O)C(c2ccccc2)CC12CCN(c1ncccn1)CC2` (configuration not stated), the cytotoxicity at 10 µM was found to be 1.11%.

For the molecule `COCCC(=O)N1Cc2[nH]nc(COc3cccnc3)c2C1`, the cytotoxicity at 10 µM was -2.97%.

With `Cc1cncc(C(=O)NCC2COCc3c(C)nnn3C2)c1` (configuration not stated), the cytotoxicity at 10 µM is -2.03%.

For the molecule `CC(C)(C)n1ncc2c1NC(=O)CC2c1ccc(C(=O)O)cc1` (configuration not stated), the cytotoxicity at 10 µM turned out to be 2.08%.

Turning to `COC(=O)CCc1c(C)nn(-c2nc(C)cc(=O)[nH]2)c1C`, the cytotoxicity at 10 µM stood at 9.22%.

In the case of `COc1cccc(S(=O)(=O)NC2CNC(=O)C2)c1` (configuration not stated), the cytotoxicity at 10 µM is -21.7%.

Regarding `COc1ccc(C)cc1S(=O)(=O)NCCC(O)c1ccccc1` (configuration not stated), the cytotoxicity at 10 µM worked out at 0.197%.

For `Cc1nc(C)c(C(=O)N2CCc3nnc(C4CCCCN4C)n3CC2)s1` (configuration not stated), the cytotoxicity at 10 µM was determined as 0.642%.

In the case of `O=C(Cc1ccccc1F)N1CCC[C@@H]1Cn1c(=O)oc2ccccc21`, the cytotoxicity at 10 µM is 2.69%.

Take `O=S(=O)(c1ccccc1)N1CCOC(Cn2ccnc2)C1` (configuration not stated): the cytotoxicity at 10 µM was found to be 7.77%.

On to `CC(C)n1nnc(CC(=O)NCC2(c3ccccc3F)CCCC2)n1`, for which the cytotoxicity at 10 µM is -0.325%.

With `COc1ccc2c(c1)NC(C1CCN(C(=O)C(C)C)CC1)NS2(=O)=O` (configuration not stated), the cytotoxicity at 10 µM is -4.66%.

As for `NCc1cccc(-c2cccnc2C(=O)NCCCN2CCOCC2)c1`, the cytotoxicity at 10 µM is -8.77%.

`c1cc(-c2cnc(NC3CC3)nc2[C@H]2CCCO2)ccn1`: the cytotoxicity at 10 µM is 9.83%.

As to `O=C(Cn1cccc2cc(-c3ccc(F)cc3)nc1-2)N1CCC(O)CC1`, the cytotoxicity at 10 µM was -7.74%.

Take `CCC(C)C(=O)NCc1ccn(-c2ccc(F)cc2)n1` (configuration not stated): the cytotoxicity at 10 µM is -2.42%.

For `CCC(=O)N(C)Cc1cccc(OC(C)C)c1`, the cytotoxicity at 10 µM was determined as 12.8%.

`COc1ccc(Cl)cc1NCC(=O)N(Cc1ccccn1)C1CC1`: the cytotoxicity at 10 µM came to 8.13%.

Turning to `Cc1noc(C(C)N2CCN(CCc3ccncc3)CC2)n1` (configuration not stated), the cytotoxicity at 10 µM came to 2.67%.

Take `Cc1noc(C)c1C(C)NC(=O)N1CCCN(C(=O)c2ccsc2)CC1` (configuration not stated): the cytotoxicity at 10 µM is -0.77%.

Turning to `CC(Cn1cncn1)NC(=O)N1CC2(CCCC2)c2ccccc21` (configuration not stated), the cytotoxicity at 10 µM turned out to be 5.65%.

For `Cc1nc2ccccc2nc1CN1CCc2c(nc(C3CC3)n2C)C1`, the cytotoxicity at 10 µM came out at 7.97%.

Consider `CC(C)CNC(=O)COc1cccc[n+]1[O-]`, for which the cytotoxicity at 10 µM is -8.35%.

Consider `CCN(CCO)C(=O)Nc1ccc(OCCOC)nc1`, for which the cytotoxicity at 10 µM is -5.71%.

On to `COc1ccccc1CNC(Cn1cncn1)c1ccccc1` (configuration not stated), for which the cytotoxicity at 10 µM is -6.1%.

Take `Cc1ccoc1C(=O)N1CCOC2(CCCC2)C1`: the cytotoxicity at 10 µM is -4.55%.

On to `N#Cc1cn(CCCN2CCc3ccccc32)c(=O)[nH]c1=O`, for which the cytotoxicity at 10 µM came to 6.48%.

On to `CC(C)OCCC(=O)N1CCN(CC(O)c2ccccc2)CC1` (configuration not stated), for which the cytotoxicity at 10 µM was -8.09%.

Turning to `c1ccc(C(c2ccccc2)N2CCN(CCn3cncn3)CC2)cc1`, the cytotoxicity at 10 µM is -7.72%.

For `Cc1cnn(C2CN(CC(=O)NCC3(c4ccccc4)CCC3)C2)c1`, the cytotoxicity at 10 µM is -4.2%.

For the molecule `Cc1nn(C)c(N(C)C)c1CNC(C)c1cccnc1` (configuration not stated), the cytotoxicity at 10 µM is -2.8%.

For the molecule `COc1ccc(OCCNc2cccc(C(=O)N3CCOCC3)c2)cc1`, the cytotoxicity at 10 µM was 7.08%.

As for `Cc1nnc(NC(=O)CN2CCCC2c2noc(C3CC3)n2)s1` (configuration not stated), the cytotoxicity at 10 µM is 5.22%.

As for `CN(C)C(=O)C(C)(C)c1ccc2c(c1)OCCO2`, the cytotoxicity at 10 µM was -1.52%.

Turning to `Cc1nc(CN2CCCN(C(=O)c3ccn(C)c(=O)c3)CC2)cs1`, the cytotoxicity at 10 µM was -12.7%.

Take `Cn1cc(CNC(=O)C2CCCN(Cc3cccc(F)c3)C2)cn1` (configuration not stated): the cytotoxicity at 10 µM amounted to 3.44%.

Turning to `CCOc1ccc(S(=O)(=O)C(C)C(=O)Nc2cc(C)no2)cc1` (configuration not stated), the cytotoxicity at 10 µM was found to be 5.07%.

Take `O=C(CCc1nc(C2CC2)no1)c1ccccc1`: the cytotoxicity at 10 µM is -6.43%.

Regarding `N#Cc1ccc(CN2CCNC(=O)C2c2cccs2)cc1` (configuration not stated), the cytotoxicity at 10 µM was -2.89%.

With `CC(=O)N1CCN(C(C)c2ccc(Br)cc2)CC1` (configuration not stated), the cytotoxicity at 10 µM was -5.63%.

On to `CCN(Cc1ccoc1)C(=O)C1CCN(C(=O)OC(C)(C)C)C1` (configuration not stated), for which the cytotoxicity at 10 µM was -15.5%.

On to `O=S(=O)(Cc1ccccc1)NCc1nnc2n1CCC2`, for which the cytotoxicity at 10 µM amounted to 16.2%.

With `CC(Cn1cccn1)NC(=O)NCCCN1CCc2ccccc2C1` (configuration not stated), the cytotoxicity at 10 µM is -3.08%.

Regarding `COc1ccc(CNCCn2c(C)nc3ccccc32)cc1O`, the cytotoxicity at 10 µM is -3.51%.

Consider `COCC(NC(=O)NCc1cccc(Cl)c1)c1ccco1` (configuration not stated), for which the cytotoxicity at 10 µM came out at 6.4%.

For `O=C(CCn1ccccc1=O)N1CCCC(COc2ccc(F)cc2)C1` (configuration not stated), the cytotoxicity at 10 µM was -4.19%.

In the case of `CCC[C@H]1CN(c2cncc(C(=O)N3CCCCC3)n2)C[C@@H]1N(C)C`, the cytotoxicity at 10 µM is -11.2%.

As to `CC(=O)NCC(=O)N1CCCC2(CCC(=O)N(CCc3c[nH]cn3)C2)C1` (configuration not stated), the cytotoxicity at 10 µM was 2.77%.

Regarding `CCCN(Cc1nc(-c2ccc(F)c(OC)c2)oc1C)CC1CCCO1` (configuration not stated), the cytotoxicity at 10 µM was -1.03%.

Turning to `COCCN(CC1CCCN(C2Cc3ccccc3C2)C1)C(=O)COC` (configuration not stated), the cytotoxicity at 10 µM is -5.98%.

`O=C1NC(C(=O)NCc2cccnc2Oc2ccccc2F)CO1` (configuration not stated): the cytotoxicity at 10 µM is 8.99%.

Take `O=C(c1ccccn1)N1CCc2c(nc(-c3ccncc3)[nH]c2=O)C1`: the cytotoxicity at 10 µM was 2.99%.

As to `CC(C)CNS(=O)(=O)c1ccc(C(=O)N(C)CCc2cn[nH]c2)cc1`, the cytotoxicity at 10 µM was 4.48%.

`COCCC(=O)N1CCCC2(CCC(=O)N(CCc3c[nH]cn3)C2)C1` (configuration not stated): the cytotoxicity at 10 µM was -3.76%.

`Cc1ccccc1CN1CCNC(=O)C1CC(=O)NCC1CCCCC1` (configuration not stated): the cytotoxicity at 10 µM is -8.77%.

With `CCn1cc(CNC2CCN(c3cccc(C)c3C)CC2)cn1`, the cytotoxicity at 10 µM was -9.99%.

On to `COc1cccc(CCn2ccnc2-c2cn(C3CCNCC3)nn2)c1`, for which the cytotoxicity at 10 µM is -7.23%.

`Cc1n[nH]c(C)c1CCN(C)C(=O)C(c1cccnc1)N1CCOCC1` (configuration not stated): the cytotoxicity at 10 µM was -0.593%.

As for `COc1cc(CN2CCCC23CCN(c2ccccn2)CC3)ccc1F`, the cytotoxicity at 10 µM is -11.5%.

Turning to `Cn1ncc2c(NCCC34CCCN3CCC4)nc(C3CCCC3)nc21`, the cytotoxicity at 10 µM is -12.9%.

With `O=C(Nc1cc(F)ccc1OCC1CCCO1)NC1CC1` (configuration not stated), the cytotoxicity at 10 µM is 0.043%.

Consider `COc1ccc(C(=O)N2CCCC2c2cnn(C)c2)cn1` (configuration not stated), for which the cytotoxicity at 10 µM is -3.63%.

For `O=C(CS(=O)(=O)Cc1cc(Cl)c2c(c1)OCO2)N1CCCCCC1`, the cytotoxicity at 10 µM was -2.8%.

Turning to `Cc1nn(C)c(Cl)c1C1CCCN1Cc1nc(-c2ccco2)no1` (configuration not stated), the cytotoxicity at 10 µM is -11.8%.

On to `COc1ccc(CNC(=O)CCSCc2csc(C)n2)cn1`, for which the cytotoxicity at 10 µM was -21.4%.

Take `OC(CN1CCC(c2ccn[nH]2)CC1)c1ccc(F)cc1` (configuration not stated): the cytotoxicity at 10 µM is -28.9%.

With `Cc1nc(CN2CCC(c3ccnn3CCO)CC2)oc1C`, the cytotoxicity at 10 µM was -15.9%.

On to `CC(O)CN1CCN(C(=O)c2ccn(-c3ccccc3Cl)n2)CC1` (configuration not stated), for which the cytotoxicity at 10 µM is -11.6%.

On to `c1ncn(CC2CCCN(Cc3csc(-c4ccsc4)n3)C2)n1` (configuration not stated), for which the cytotoxicity at 10 µM was -9.86%.

For the molecule `Cc1noc(C)c1CN1CCCC(c2noc(C3CC3)n2)C1` (configuration not stated), the cytotoxicity at 10 µM is -12.8%.

For `CC(NC(=O)CCCOc1ccc(F)cc1)c1nnc2n1CCC2` (configuration not stated), the cytotoxicity at 10 µM is -16.1%.

In the case of `Cc1noc(C(C)C)c1C(=O)NCCCN1CCC(C)CC1`, the cytotoxicity at 10 µM is -15.9%.

Take `Cc1cnn(CC2CCCN2CC(=O)Nc2nccs2)c1` (configuration not stated): the cytotoxicity at 10 µM was -4.34%.

In the case of `Cc1ccc(S(C)(=O)=O)cc1C(=O)N1CCCC(n2cncn2)C1` (configuration not stated), the cytotoxicity at 10 µM is -8.21%.

Turning to `Cc1nc(C)n(CC2CCCN2Cc2cn(-c3ccccc3)nn2)n1` (configuration not stated), the cytotoxicity at 10 µM is 3.87%.

Turning to `CCN(CC)C1CCN(C(=O)NCc2nncn2CC)CC1`, the cytotoxicity at 10 µM was found to be 2.72%.

In the case of `Cc1c(CN2CCc3nc4sccc4c(=O)n3CC2)cnn1C`, the cytotoxicity at 10 µM is -2.75%.

As to `CCN1CCC2(CCN(c3ncccn3)CC2)C1=O`, the cytotoxicity at 10 µM turned out to be 1.26%.

For the molecule `O=C(O)c1cc2c(nc1N1CCOCC1)CCN(C1CCOC1)CC2` (configuration not stated), the cytotoxicity at 10 µM worked out at 6.68%.

Consider `COc1ncccc1CN1CCc2[nH]nc(C(=O)N3CCCC3C)c2C1` (configuration not stated), for which the cytotoxicity at 10 µM was -4.4%.

`CN(C)c1ncnc2c1CCN(Cc1nccs1)CC2`: the cytotoxicity at 10 µM turned out to be 6.1%.

Turning to `CCN(C)c1ncnc2c1CCN(C(=O)COC)CC2`, the cytotoxicity at 10 µM amounted to 1.75%.

On to `O=C(c1ccc(F)cc1)N1CC[C@H]2[C@H]1CCN2CC1CC1`, for which the cytotoxicity at 10 µM is -1.92%.

As to `O=S(=O)(c1cccc(F)c1)N1CC[C@H]2[C@H]1CCN2c1ncccn1`, the cytotoxicity at 10 µM was -4.35%.

Regarding `O=C(C1CC1)N1CC2(CCNCC2)c2cc(F)ccc21`, the cytotoxicity at 10 µM was found to be 0.317%.

`COCC(=O)N1CCCC2(CCN(CCN3CCCC3)CC2)C1`: the cytotoxicity at 10 µM came out at 4.71%.

Consider `CC(C)N1CCC2(CC1)CC(NS(C)(=O)=O)c1ccccc1O2` (configuration not stated), for which the cytotoxicity at 10 µM stood at 7.16%.

Consider `CC(=O)N1CCC2(CCN(Cc3cccc(F)c3)CC2)CC1`, for which the cytotoxicity at 10 µM was -5.46%.

Consider `Cc1ccc(N2CCO[C@H]3CN(Cc4cccnc4)C[C@H]32)nn1`, for which the cytotoxicity at 10 µM was -81.3%.
